Assay outcomes as filed in PubChem.
Compounds with a hit are over-represented: about 2.9% of the library has one in this group of screens.
HIV Env fusion: inhibitors of HIV Env-mediated cell fusion | HeLa-JRFL Env/CEM21 cell fusion, luciferase | inhibition, % at 12.3 µM | 360,000 compounds, 1.1% hits;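 active = mean replicate inhibition score of at least 50 and every replicate individually at or above 50; inconclusive = only one of the two criteria met; inactive = mean below 50 and not all replicates reaching 50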
GSIS activator: primary screen for activators of insulin secretion dependent on glucose, INS-1E cells, GLuc reporter luminescence; 370,000 compounds, 0.61% hits; activation, % at 16.6 µM; INS-1E GLuc reporter insulin secretion, 2-3 h;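 active = lowest replicate activation of at least 40%, so every replicate reaches that level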
Cneo AK release: causes C. neoformans cell lysis; adenylate kinase release luminescence, 4 h; normalised: neutral wells 0, clomiphene wells 100; lysis activity, % at 15 µM; 360,000 compounds, 0.2% hits; AID 651654;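 active = mean lysis activity across replicates of at least 80%, whatever share of replicates individually reach that level; inactive = mean lysis activity below 80%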
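Material – Cryptococcus neoformans yeast cells · Quantity – 5 × 10^6 yeast cells/mL · Buffer or medium – YPD medium · Compound – single dose · Timing – 4 h static compound exposure, 37 °C, read 1 h post-reagent · Signal – adenylate kinase release luminescence · Read-out basis – lysis from increased AK signal · Benchmarks – Clomiphene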
dFosB activator: enhances mouse delta FosB homodimer DNA binding. P13346. purified delta FosB, TAMRA-CDK5 oligo fluorescence polarization; percent of positive-control signal above neutral wells. activation, % at 25 µM. 340,000 compounds, 0.99% hits. AID 493131;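 active = mean activation above about 17%, with every replicate also reaching it, limit read from the data, passing the limit was not always enough; inconclusive = only one of the two conditions met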
Target sequence (P13346 whole entry, looked up): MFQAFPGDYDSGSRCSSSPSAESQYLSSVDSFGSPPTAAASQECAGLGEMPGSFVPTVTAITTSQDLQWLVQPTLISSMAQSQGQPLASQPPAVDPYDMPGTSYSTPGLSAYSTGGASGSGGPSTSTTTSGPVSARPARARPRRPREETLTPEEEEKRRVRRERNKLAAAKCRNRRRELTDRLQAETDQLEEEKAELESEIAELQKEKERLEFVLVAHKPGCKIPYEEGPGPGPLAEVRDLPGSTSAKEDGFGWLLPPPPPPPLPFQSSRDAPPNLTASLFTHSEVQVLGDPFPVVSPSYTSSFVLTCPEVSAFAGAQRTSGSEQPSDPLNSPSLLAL
CDK5 p35 inh: CDK5/p35 (human) kinase inhibition; Recombinant CDK5/p35, ADP-Glo luminescence, 60 min; inhibition, % at 10 µM; 330,000 compounds, 0.01% hits; AID 488839;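 active = highest replicate inhibition of at least 50% and at least 75% of replicates reaching 50%; inconclusive = only one of the two criteria met; inactive = both criteria failed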
PAX8 inh HTS: lowers PAX8-driven luciferase in RMG-I cells; RMG-I TPO-luciferase reporter, SteadyGlo, 24 h; AID 652154; 360,000 compounds, 1.2% hits; inhibition, % at 12.6 µM;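 active = mean replicate inhibition at least 60% with every replicate also reaching 60%; inconclusive = only one of the two criteria is met; inactive = mean below 60% and not all replicates reaching 60%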;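 also: luciferase light reporting Pax8 driven TPO promoter activity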
Hits are given with their value; – = inactive; ? = inconclusive; · = no result given; ! = not confirmed by another sample.

SMILES | HIV Env fusion | GSIS activator | Cneo AK release | dFosB activator | CDK5 p35 inh | PAX8 inh HTS
O=C(/C=C/c1ccc2ccccc2n1)N1CCN(S(=O)(=O)c2ccc(F)cc2)CC1 | – | – | · | – | – | 68
C[C@H](CO)N1C[C@H](C)[C@@H](CN(C)Cc2cccnc2)Oc2ncc(-c3ccc(C#N)cc3)cc2C1=O | – | – | – | · | · | ·
COc1ccc(-c2ccc(SCC(=O)N3CCOCC3)nn2)cc1OC | – | 83.6 | – | – | – | ·
S=C(NCCc1cccc(Cl)c1)NC1CCCCC1 | – | – | 88 | – | – | –
CCCNC(=O)[C@H]1[C@H](CO)[C@H]2Cn3c(ccc(/C=C/c4ccccc4)c3=O)[C@H]2N1CC | · | – | – | · | · | ·
Cc1ccsc1/C=N/n1c(-c2ccncc2)n[nH]c1=S | – | 48 | – | – | – | –
O=C(NC1CCCC1)N[C@@H]1CC[C@H](CC(=O)N2CCOCC2)O[C@H]1CO | – | – | – | · | · | –
C[C@H](CO)N1C[C@H](C)[C@H](CN(C)C(=O)Nc2cc(F)ccc2F)Oc2cc(/C=C/c3ccccc3)ccc2S1(=O)=O | – | – | – | · | · | 65
O=C(c1ccc(F)cc1)C1CCN(CCn2c(=O)[nH]c3ccccc3c2=O)CC1 | 60.6! | · | – | – | – | –
NC(=O)c1ncn([C@@H]2O[C@H](C(=O)N[C@H](Cc3ccccc3)C(=O)O)[C@@H](O)[C@H]2O)n1 | – | 44 | · | · | · | –
COC(=O)[C@H]1[C@H](CO)[C@H]2Cn3c(ccc(-c4cccc(F)c4)c3=O)[C@H]2N1CC1CCCC1 | · | – | – | · | · | –
CCN1CCN(c2ccc(Nc3ccnc4ccccc34)cc2)CC1 | – | · | – | 36 | – | –
COc1ccc(/C=C/c2nc3ccccc3n2C)cc1 | – | – | – | – | – | 88
COc1cc(/C=C2\SC(=S)N(NC(=O)c3ccncc3)C2=O)ccc1O | – | – | · | 33 | – | –
CCCNC(=O)N1C[C@@H](O)COC[C@@H]2O[C@@H](CC(=O)NCc3ccncn3)CC[C@H]21 | – | – | – | · | · | –
CN(C)CCN(C(=O)CCS(=O)(=O)c1ccccc1)c1nc2c(F)cccc2s1 | – | – | – | – | – | –
CCOC(=O)N1C(=O)[C@](c2ccc(Cl)cc2)(C(C)C)N1C(=O)OCC | – | – | – | – | – | –
C[C@H](CO)N1C[C@H](C)[C@H](CN(C)S(=O)(=O)c2ccc(Cl)cc2)OCCCC[C@H](C)Oc2ccc(NS(=O)(=O)c3cccs3)cc2C1=O | – | – | – | · | · | 67
CCC(=O)Nc1ccc(C(=O)NNC(=O)COc2cc(C)ccc2C)cc1 | – | – | · | – | – | –
CO[C@@H]1CN(C)C(=O)c2ccc(NC(=O)Cc3ccccc3)cc2OC[C@@H](C)N(CC2CC2)C[C@H]1C | · | – | · | · | · | –
C[C@H]1CN([C@@H](C)CO)C(=O)Cc2cc(NC(=O)Nc3ccc(C(F)(F)F)cc3)ccc2O[C@@H]1CN(C)Cc1ccc(C(F)(F)F)cc1 | – | – | – | · | · | –
Cc1noc(C)c1NC(=O)Nc1cccc2c1O[C@@H](CN(C)S(=O)(=O)c1cn(C)cn1)[C@@H](C)CN([C@@H](C)CO)C2=O | · | – | 104.6 | · | · | ·
O=c1[nH]c(SCCOc2ccccc2)nc2ccccc12 | – | – | – | – | – | ·
CCCC#Cc1ccc([C@@H]2[C@@H](CO)N3C(=O)CN(S(=O)(=O)c4ccccc4C)C[C@@H]23)cc1 | · | – | · | · | · | ·
O=C(Cn1ncc(Cl)c(Cl)c1=O)Nc1ccc2c(c1)OCO2 | – | – | – | – | – | 89
SMILES | HIV Env fusion | GSIS activator | Cneo AK release | dFosB activator | CDK5 p35 inh | PAX8 inh HTS
CCOc1cccc(C(=O)N(Cc2ccco2)C2CCS(=O)(=O)C2)c1 (configuration not stated) | · | · | – | – | – | ·
COc1ccc(CC(=O)OCn2nnc3ccccc3c2=O)cc1OC | – | 44 | · | – | – | –
O=C(CC(F)(F)F)N1C[C@@H]2[C@H](c3ccccc31)[C@H](CO)N2C(=O)c1cccnc1 | · | – | – | · | · | –
C[C@@H]1CN([C@@H](C)CO)C(=O)c2cc(-c3ccc(C(=O)N(C)C)cc3)cnc2O[C@@H]1CN(C)C(=O)CN(C)C | – | – | – | · | · | ·
CNC(=O)C[C@H]1CC[C@H]2[C@H](COc3ccc(NC(=O)C4CCCCC4)cc3C(=O)N2C)O1 | – | – | – | · | · | –
Fc1ccc(-c2cc(C(F)(F)F)nc(-n3cncn3)n2)cc1 | – | 52 | · | – | – | ·
Cc1cccc(COC[C@H](Cc2ccccc2)N2CCN(C(=O)c3ccc(Cl)c(Cl)c3)CCC2=O)c1 | 83 | – | · | · | · | –
OC[C@@H]1[C@@H](c2ccc(-c3ccc(F)cc3)cc2)[C@@H]2CN(Cc3ccccn3)CCCCN12 | · | – | – | · | · | –
COc1ccc2c3c([nH]c2c1)[C@H](CO)N(Cc1ccccc1OC)CC31CN(C)C1 | · | – | · | · | · | ·
O=C(NNc1nc2ccccc2s1)Nc1ccc(F)cc1 | – | – | · | – | – | –
COc1ccc(NC(=O)c2cc(S(=O)(=O)N3CCCC3)ccc2OC)cc1 | – | – | – | – | – | –
COc1ccc(-c2cc(C(F)(F)F)nc(SCC(=O)NCc3ccco3)n2)cc1OC | · | · | – | – | – | ·
C[C@H]1CN([C@@H](C)CO)C(=O)c2cccc(NC(=O)Nc3ccc(F)cc3)c2O[C@H]1CN(C)C(=O)Nc1ccc(C(F)(F)F)cc1 | – | – | – | · | · | 80
CCOc1ccc(CCNC(=O)COC(=O)CSc2ccccc2C)cc1OCC | – | 57 | – | – | – | –
CC1CCN(S(=O)(=O)c2ccc([N+](=O)[O-])cc2)CC1 | – | – | – | – | – | –
COC(=O)[C@]12C[C@H](CC(=O)NCc3ccc(OC)c(OC)c3)C(=O)N(CCC3=CCCCC3)C1=C[C@H](C(C)(C)C)O[C@@H]2C | 82 | – | · | · | · | –
COc1cccc(CN2[C@@H](CO)[C@H](c3ccccc3)C23CN(C(=O)C2CCCCC2)C3)c1 | · | – | · | · | · | –
CO[C@@]12[C@@H]3N[C@@H]3CN1C1=C(C(=O)C(N)=C(C)C1=O)[C@@H]2COC(N)=O | 62.6 | – | · | – | – | –
CC(=Cc1ccccc1)C(=O)c1ccccc1 | – | – | – | · | · | –
C[C@@H]1CCCCO[C@@H](CN(C)Cc2ccc(Cl)c(Cl)c2)[C@H](C)CN([C@@H](C)CO)C(=O)c2cc(NS(=O)(=O)c3ccccc3)ccc2O1 | – | – | – | · | · | 94.6
CC1(C(=O)NCc2ccccc2)CN(S(C)(=O)=O)CC(=O)N1C1CC1 (configuration not stated) | – | 65 | · | · | · | –
